FID counter = compounds displacing fluorescent DNA intercalator, primary screen, artefact control for HCV NS3 helicase inhibitor project, biochemical, FID fluorescence. DNA fluorescent intercalator displacement. inhibition, % at 7.9 µM. 290,000 compounds, 0.17% hits; in the data active = inhibition above about 37%;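 note: 0% = vehicle and 100% = reference compound; higher means more ethidium bromide displaced from hairpin DNA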
eIF4H FP inh = human eIF4H binding inhibitors, primary screen, translation initiation inhibitor project, biochemical, uHTS, fluorescence polarization | Eukaryotic translation initiation factor 4H (Homo sapiens), Q15056 | eIF4H fluorescence polarization binding assay | inhibition, % at 35 µM | 290,000 compounds, 0.94% hits | AID 2012, 2009;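 note: calls also rest on retests at 20 µM and on dose response follow-up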
HCV core dimer = inhibitors of HCV core protein dimerization, primary screen, biochemical, TR-FRET, high-throughput; 300,000 compounds, 0.33% hits; AID 1899, 2009; inhibition, % at 5 µM; TR-FRET GST/Flag-core106 dimerization, 1536-well;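 active = inhibition above the mean of all tested compounds plus 3 SD, set per screening campaign, cut at about 45% in these data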
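Material: GST/Flag-tagged HCV core106 proteins. Incubation: 4 h, 22.5 °C incubation. Read-out basis: inhibition (%) from 671 over 617 nm ratio. Measured by: TR-FRET, excitation 340 nm, emission 617 and 671 nm.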
HCV NS3 hel inh = inhibitors of HCV NS3 helicase, primary screen, biochemical, Cy5 molecular beacon fluorescence; NS3 helicase DNA unwinding; inhibition, % at 10.9 µM; Hepatitis C virus NS3 helicase; 290,000 compounds, 0.56% hits; AID 1800, 2009;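 active = inhibition above the mean of all tested compounds plus 3 SD, set per campaign, cut at about 35% in these data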;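 note: 0% = DMSO wells and 100% = thioflavine S control wells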
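Control set: DMSO versus 110 µM thioflavine S; Material: NS3 helicase fragment of HCV; Measured by: Cy5 fluorescence at 0 and 60 min, beacon hairpin quenching; Read-out basis: percent inhibition from t60/t0 fluorescence ratio; Times: reaction time 60 min, 25 °C; Repeats: single replicate; Compound dosing: single dose, 10.9 µM nominal final, DMSO 0.8% final.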
PABP1 MLLE inh = inhibitors of PABP1 MLLE–PAM2 peptide binding, primary screen, biochemical, fluorescence polarization, FITC-PAM2, GST-MLLE | Polyadenylate-binding protein 1 (Homo sapiens), P11940 | inhibition, % at 20 µM | 360,000 compounds, 0.36% hits | AID 588489, 2011; in the data active = inhibition above about 35%, passing the limit was not always enough;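 note: plate controls were DMSO wells with GST-MLLE for no effect and wells lacking GST-MLLE protein for full effect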
Target sequence (P11940 whole entry, looked up): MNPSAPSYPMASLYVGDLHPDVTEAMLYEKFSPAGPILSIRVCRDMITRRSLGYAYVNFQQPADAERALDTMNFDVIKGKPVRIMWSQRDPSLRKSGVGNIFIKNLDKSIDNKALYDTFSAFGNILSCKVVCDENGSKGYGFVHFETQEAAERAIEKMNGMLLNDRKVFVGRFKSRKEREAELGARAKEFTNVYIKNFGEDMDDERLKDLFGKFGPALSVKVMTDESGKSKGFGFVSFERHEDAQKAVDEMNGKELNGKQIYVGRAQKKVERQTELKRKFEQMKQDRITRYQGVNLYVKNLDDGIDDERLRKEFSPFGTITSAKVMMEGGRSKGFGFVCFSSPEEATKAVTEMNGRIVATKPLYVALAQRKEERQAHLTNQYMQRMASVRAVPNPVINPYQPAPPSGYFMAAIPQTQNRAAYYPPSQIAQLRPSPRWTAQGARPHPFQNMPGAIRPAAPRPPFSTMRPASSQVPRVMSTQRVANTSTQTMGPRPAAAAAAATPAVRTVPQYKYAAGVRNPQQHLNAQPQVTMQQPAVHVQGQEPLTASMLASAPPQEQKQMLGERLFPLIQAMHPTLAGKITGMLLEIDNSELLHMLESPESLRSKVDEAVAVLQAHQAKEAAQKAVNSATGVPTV
PABP polyA inh = PABP poly(A) RNA binding inhibitors, primary screen, biochemical, fluorescence polarization, uHTS | AID 2014, 2009 | Polyadenylate-binding protein 1 (Homo sapiens), P11940 | inhibition, % at 35 µM | 290,000 compounds, 1% hits;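 note: calls also rest on retests at 20 µM and on dose response follow-up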
* = called active by the depositor; u = inconclusive; x = not tested or not shown; + = active, no number. Only some compounds are listed: those with a hit (about 2% of all), similar ones and a draw of the others. Unless noted, the rule behind the calls is not given here.

SMILES	FID counter	eIF4H FP inh	HCV core dimer	HCV NS3 hel inh	PABP1 MLLE inh	PABP polyA inh
O=C1c2ccccc2C(Nc2ccc3c(c2)OCO3)N1Cc1ccc2c(c1)OCO2 (centres undefined)	-15	11	50*	9	26	-16
O=C1C=C(O)c2cccc3cccc1c23	-6	58*	3	19	70*	58*
CC(OC(=O)c1ccc2c(=O)n3c(nc2c1)CCC3)C(N)=O (centres undefined)	-6	4.5*	2	7	-13	75*
CCOC(=O)c1ccccc1N1C(=O)CSC1=S	-11	-1	2	17	41*	0
NC(=O)CN1CCN(CCN2C(=O)c3cccc4cccc(c34)C2=O)CC1	17	1	1	8	6	-4
CCN(CC)c1ccc(S(=O)(=O)N2CCOCC2)cc1NC(=O)COC(=O)C1=COCCO1	x	x	x	x	8	x
CC(=O)Nc1nc2n(n1)C(c1ccc(F)cc1)C=C(c1ccccc1)N2 (centres undefined)	-2	-8	-3	-4	34	7
CCOc1cc(C(N)=O)cc(Br)c1OC	2	8.5*	5	5	14	68
O=C1NN(c2ccc(Cl)c(Cl)c2)C(=O)/C1=C/c1ccc(-c2ccccc2C(=O)O)o1	28	40*	x	32	24	64*
COc1cc(Cn2c3ccc(NC(=O)NCCc4ccccc4)cc3c(=O)n2C)ccc1F	x	x	x	x	0	x
CCCCN1C(=O)C(=O)N(CC(=O)Nc2sc(CC)cc2C(=O)OCC)C1=O	x	x	8	x	-10	x
CCOc1ccc(CCNC(=O)CSCC(=O)Nc2ccc(OC)cc2)cc1OCC	x	x	x	x	13	x
CN1CCN(C2=C(Cl)C(=O)N(CCc3ccccc3)C2=O)CC1	1	u	-3	-7	51*	-10
Fc1cccc(CN2CCN(c3nc4nonc4nc3NC3CC3)CC2)c1	-9	90*	3	5	12	77*
Cc1cccc(NC(=O)CN2C(=O)N/C(=C\c3ccc(-c4cccc(C(=O)O)c4)o3)C2=O)c1	-19	79*	-8	33	-1	72*
Cc1ccc([C@H]2C[C@H](n3cc(-c4ccc(F)cc4)nn3)[C@@H](O)CN2CC2CCCCC2)cc1	x	x	x	x	-6	x
Cc1ccc(S(=O)(=O)NC(=O)C2(C)CCN2C(=O)Cc2ccc(C(C)(C)C)cc2)cc1 (centres undefined)	x	x	x	x	13	x
O=C(N/N=C/c1ccc(O)cc1O)c1ccc(CN2C(=O)c3cccc4cccc2c34)cc1	-25	14	54*	-2	3	-4
C#Cc1ccc([C@@H]2C=C(C(=O)NCc3ccccc3)O[C@H](OCCCCO)C2)cc1	x	x	52*	x	-15	x
O=C(COC(=O)C1CC2C=CC1C2)NCc1ccco1 (centres undefined)	-10	93*	76*	23	-1	41*
CN(C)CCCNCCCNC(=O)c1ccco1	8	33*	3	1	6	64*
COc1ccc(NC(=S)NC(NC(=O)c2cccc3ccccc23)C(Cl)(Cl)Cl)c([N+](=O)[O-])c1 (centres undefined)	8	-8	17	-3	32	0
CCCCc1ccc(S(=O)(=O)NC(=O)C2(C)CCN2C(=O)CC2CC2)cc1 (centres undefined)	x	x	x	x	1	x
COc1ccccc1N1CCN(C(=O)Cc2c(C(=O)O)[nH]c3ccc(Cl)cc23)CC1	-31	3	5	-8	4	-20
N/C(Cc1cccc2ccccc12)=N\OC(=O)c1cccs1	-1	84*	1	-13	-9	+
SMILES	FID counter	eIF4H FP inh	HCV core dimer	HCV NS3 hel inh	PABP1 MLLE inh	PABP polyA inh
CCOc1cc2[nH]c(=S)n(CCOC)c(=O)c2cc1OCC	-6	-5	3	-4	-73	1
CC(=O)Nc1ccc(C=NNC(=O)CCCC(=O)NN=Cc2ccc(NC(C)=O)cc2)cc1	x	x	x	x	14	x
O=[N+]([O-])c1ccc(-c2ccc(/C=N/c3c(-c4ccco4)nc4ccccn34)o2)cc1	0	u	3	8	10	60*
CCOc1ccc2nc(NCCNC(=O)Nc3ccccc3)c(C#N)cc2c1	-4	7	-6	0	7	46
COc1ccc(NC(=O)Cn2ncc(Cl)c(Cl)c2=O)cc1S(=O)(=O)N1CCOCC1	-27	90	50*	35	-21	1.8*
O=C(CCN1CCN(Cc2ccccc2)CC1)NNC(=O)c1ccc(Cl)c(Cl)c1	x	x	x	x	2	x
Cc1ccc(S(=O)(=O)N2CCN(C(=O)COC(=O)CCCOc3ccccc3)CC2)c(C)c1	x	x	x	x	-1	x
O=C(Cn1cnc2c(nnn2-c2ccccc2)c1=O)N1CCOCC1	1	+	1	3	-5	70*
Cc1cc2cc(CNC(=O)c3cc4ccccc4o3)ccc2n1C	-38	21	29	6	x	37
Cc1cc(Br)c2nc3c(c(C(=O)O)c2c1)CCCCC3	-1	2	72*	-4	-11	-2
COc1ccc(CN2CCNC(=O)C2CC(=O)NCCN2CCCCC2=O)c(F)c1 (centres undefined)	-7	7	4	10	-2	15
Cc1nnc(N2C(=O)C(O)=C(C(=O)c3ccco3)C2c2ccc(C(C)C)cc2)s1 (centres undefined)	-14	52*	-1	32	31	+
COc1ccc(NC(=O)c2ccc(NCCN3C(=O)CCC3=O)c([N+](=O)[O-])c2)cc1	-3	u	7	-5	-9	3.6*
COc1ccc2oc(C(=O)NC(C)c3ccccn3)c(C)c2c1 (centres undefined)	x	x	x	x	-27	x
CC1CCN(CC(=O)Nc2ccc(S(=O)(=O)N3C(C)CCCC3C)cc2)CC1 (centres undefined)	4	14	-2	-26	-7	10
O=c1[nH]c(=S)[nH]c2c1CN(Cc1ccc(F)cc1)CC2	-7	x	-2	18	39*	x
CCCNS(=O)(=O)c1cc2c(cc1Br)CCN2C(=O)CC	x	x	x	x	7	x
CC(=O)Nc1ccc(S(=O)(=O)NCCSc2ccccn2)cc1	6	60*	4	0	-73	40*
CC(C)CN(C(=O)COC(=O)c1ccc2c(c1)NC(=O)CS2)C1CCS(=O)(=O)C1 (centres undefined)	-20	4	4	-1	55*	-7
CCn1c2ccccc2c2cc([N+](=O)[O-])ccc21	7	-4	-1	1	3	5
COc1ccccc1C1C=C(c2ccc(Cl)cc2)Nc2nc(NS(C)(=O)=O)nn21 (centres undefined)	-30	2	13	13	x	17
COc1ccc2c(C(=O)CN3CCN(c4ccccc4)CC3)c[nH]c2c1	2	69*	-11	0	-36	70*
CCCCC1(C(=O)OCC)CC(CN2CCOCC2)OC1=O (centres undefined)	x	+	-6	x	-7	88*

From PubChem
